Test results from publication PMC3325786 (Cancer Research, 2011).
DNP = 2,4-dinitrophenyl quencher group; MCA = fluorogenic coumarin group

Experiments:
Taspase1 [1] = biological target: T1, Taspase1 (Homo sapiens, UniProt Q9H6P5); assay: In vitro cleavage of radiolabeled p75MLL reporter by recombinant Taspase1; type: biochemical; conditions: for activity against Taspase1 (cleavage of p75MLL): in vitro cleavage assay
T1 sequence (Q9H6P5 1-233 limits assumed): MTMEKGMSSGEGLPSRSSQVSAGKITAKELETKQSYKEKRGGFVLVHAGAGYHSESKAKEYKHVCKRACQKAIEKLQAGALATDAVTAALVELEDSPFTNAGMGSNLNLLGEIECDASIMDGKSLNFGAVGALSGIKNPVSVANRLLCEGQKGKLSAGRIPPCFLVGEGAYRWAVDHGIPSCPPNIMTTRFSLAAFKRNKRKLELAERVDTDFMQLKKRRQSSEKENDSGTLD
T1 sequence (Q9H6P5 234-420 limits assumed): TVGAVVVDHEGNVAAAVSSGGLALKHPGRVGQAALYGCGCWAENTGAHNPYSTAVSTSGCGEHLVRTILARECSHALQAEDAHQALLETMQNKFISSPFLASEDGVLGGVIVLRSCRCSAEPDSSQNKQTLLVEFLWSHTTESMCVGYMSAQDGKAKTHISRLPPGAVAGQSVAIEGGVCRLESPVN

Taspase1 [2] = biological target: T1, Taspase1; assay: FRET-based Taspase1 cleavage assay with FRPR reporter; type: biochemical
Caspase8 = Caspase8 (Homo sapiens, UniProt Q14790); assay: Caspase8-p22Bid in vitro cleavage assay; type: biochemical; conditions: 1 mM compound, 250 ng rCaspase8
Sequence of Caspase8 (Q14790 217-374 limits assumed, species assumed): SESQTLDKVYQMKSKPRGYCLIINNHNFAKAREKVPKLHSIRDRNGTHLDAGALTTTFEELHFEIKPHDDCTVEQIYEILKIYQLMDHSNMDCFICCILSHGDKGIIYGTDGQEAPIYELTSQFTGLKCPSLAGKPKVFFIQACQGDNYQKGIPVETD
Sequence of Caspase8 (Q14790 385-479 limits assumed, species assumed): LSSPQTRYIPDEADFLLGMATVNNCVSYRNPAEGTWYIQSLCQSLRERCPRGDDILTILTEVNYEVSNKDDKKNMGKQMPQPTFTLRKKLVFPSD

MMTV-neu breast cancers = assay: MMTV-neu mouse breast cancer model; type: in vivo; conditions: every other day, 5 intravenous injections
U251 xenograft = assay: U251 brain tumor xenograft, bioluminescent imaging; type: in vivo, mouse; conditions: treated on days 0, 2 and 4; compared to vehicle
In short: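 U251 cells stably expressing firefly luciferase were implanted subcutaneously into the flanks of male NOD-scid IL2Rγ−/− mice aged 6–8 weeks on day −1. Test compound was given at indicated doses on days 0, 2 and 4. Tumor mass was followed by bioluminescence imaging, normalized to 1 at day 0. Mean ± SD of 4 tumors per arm.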

[3] = In vivo toxicity profile after short term tail vein injections; set-up: species or system mouse
U251 cells = assay: Growth inhibition of NCI60 brain tumor cell lines; type: cell-based, human; conditions: NCI DTP GI50 data confirmed by MTT, 2 days
autotaxin = conditions: cited from earlier work
[4] = test system: Taspase1−/−;Taspase1 MEFs; assay: MTT relative cell number in SV40-transformed MEFs; type: cell-based, mouse; conditions: 1uM, 2 days
MMTV-wnt breast cancers = assay: MMTV-wnt mouse breast cancer model; type: in vivo; conditions: every other day, 5 intravenous injections
[5] = biological target: T2, Taspase1 precursor (p50T1α-β) (Homo sapiens, UniProt Q9H6P5); assay: Intramolecular autoproteolysis of radiolabeled Taspase1 precursor p50T1α-β; type: biochemical; conditions: increasing amounts, 6 hours at 30°C
T2 sequence (Q9H6P5 1-420): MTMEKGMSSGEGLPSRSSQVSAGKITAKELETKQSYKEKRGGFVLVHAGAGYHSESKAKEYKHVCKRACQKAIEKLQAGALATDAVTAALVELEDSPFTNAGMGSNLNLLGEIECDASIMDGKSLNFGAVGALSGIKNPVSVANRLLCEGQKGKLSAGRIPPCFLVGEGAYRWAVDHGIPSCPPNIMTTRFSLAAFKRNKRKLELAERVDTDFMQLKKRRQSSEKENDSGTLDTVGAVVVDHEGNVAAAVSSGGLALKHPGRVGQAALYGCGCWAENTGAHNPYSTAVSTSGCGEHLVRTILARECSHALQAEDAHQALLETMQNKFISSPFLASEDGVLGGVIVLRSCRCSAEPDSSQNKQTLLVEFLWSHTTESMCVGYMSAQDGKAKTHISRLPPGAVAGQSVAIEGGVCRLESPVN
In short: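 Radiolabeled 50 kD Taspase1 precursor (p50T1α-β, 0.5 μl) incubated in cleavage buffer at 30°C for 6 hours with indicated concentrations of test compound. Maturation is scored as autoproteolytic conversion to the 28 kD α and 22 kD β subunits.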

[6] = short term tail vein injections

Compound: CC(C)C[C@H](NC(=O)[C@H](Cc1ccccc1)NC(=O)c1cnccn1)B(O)O [Bortezomib, reference compound]
- activity against Taspase1 (cleavage of p75MLL) (Taspase1 [1]): no activity

Compound: COc1ccc(C(=O)OCc2ccc3c(c2)OCO3)cc1 [NSC23953]
- activity against Taspase1 (cleavage of p75MLL) (Taspase1 [1]): no demonstrable activity

Compound: MCA-KISQLDGVDD-DNP ({MCA}-KISQLDGVDD-{DNP}) [FRPR, reference compound]
- Km (Taspase1 [2]; read-out: apparent KM, substrate of Taspase1): 9.06 ± 2.8 µM

Compound: O=[As](O)(O)c1ccc(Cc2ccc([As](=O)(O)O)cc2)cc1 [NSC48300, [4-[(4-arsonophenyl)methyl]phenyl] arsonic acid]
- IC50 (Taspase1 [1]): ~7.5 µM
- reversible or irreversible inhibition (extended pre-incubation) (Taspase1 [1]; 5 μM, pre-incubation for extended periods of time): reversible
- specificity: Caspase8-mediated cleavage of p22Bid (Caspase8): specifically targeted Taspase1
- growth of MMTV-neu breast cancers (MMTV-neu breast cancers): consistently disrupted the growth
- tumor growth by bioluminescent imaging (U251 xenograft): stasis of tumor growth
- hemoglobin levels ([3]; complete blood counts): decrease
- white blood cell counts ([3]; complete blood counts): decrease
- injection site damage ([3]; repetitive tail vein treatment): fibrotic damages of regional vessels at injection sites
- blood chemistry: LDH level [3, 6]: significant decrease
- blood chemistry: electrolytes and kidney functions [3, 6]: certain alterations
- histological examination of major organs [3, 6]: did not reveal any obvious abnormalities
- sensitivity to treatment in vitro among NCI60 brain tumor cell lines (U251 cells): most sensitive
- lysophospholipase D activity of autotaxin (autotaxin): inhibited
- mode of inhibition (Taspase1 [2]; non-linear regression of reaction curves): non-competitive
- sensitivity compared to parental Taspase1−/− cell line [4]: increased sensitivity
- growth of MMTV-wnt breast cancers (MMTV-wnt breast cancers): no effects
- impact on Taspase1 autoproteolysis [5]: no impact

Compound: O=[N+]([O-])c1cccc(NCNc2cccc([N+](=O)[O-])c2)c1 [NSC47905]
- activity against Taspase1 (cleavage of p75MLL) (Taspase1 [1]): no demonstrable activity

Compound: O=C(O)Cc1ccc(Oc2ccc(CC(=O)O)cc2)cc1 [NSC74084]
- activity against Taspase1 (cleavage of p75MLL) (Taspase1 [1]): no demonstrable activity

Compound: Cc1cc(Cc2ccc3c(c2)OCO3)ccc1OCC(=O)O [NSC352678]
- activity against Taspase1 (cleavage of p75MLL) (Taspase1 [1]): no demonstrable activity

Compound: O=[As](O)(O)O [arsenic acid, reference compound]
- inhibition of Taspase1 by free arsenic acid (Taspase1 [1]; up to 1 mM, 5 ng rTaspase1, 30 min preincubation): no detectable inhibition
